pIC50: −log10 of the molar value.
tested on: Staphylococcus aureus; experiment: Antibacterial activity against Staphylococcus aureus FDA209P JC-1 assessed as reduction in microbial growth after 20 hrs by liquid microculture method; assay type: functional; conditions: FDA209P JC-1, 20 h
Summary of the method: (§1)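 Broth microdilution MIC: twofold serial dilutions of compound were made across the plate, with the solvent vehicle kept at 0.5% of the final culture volume. The inoculum came from a log-phase culture. Plates were incubated at 37 °C for 20 h and growth was read as absorbance at 650 nm, in triplicate. Kanamycin sulfate was the reference drug.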

| MIC [µg/mL] | Structure (SMILES) |
| --- | --- |
| 3.12 | CC(C)CCCCCCC(=O)c1c[nH]cn1 |
| 1.56 | CCCCCCCCCC(=O)c1c[nH]cn1 |
| 1.56 | CCC(C)CCCCCCC(=O)c1c[nH]cn1 (racemic) |

tested on: Tenacibaculum maritimum; experiment: Antibacterial activity against Tenacibaculum maritimum NBRC16015 assessed as reduction in microbial growth after 20 hrs by liquid microculture method; assay type: functional; conditions: NBRC16015, 20 h
Summary of the method: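 Twofold serial-dilution microculture MIC: vehicle at 0.5% of final volume, log-phase inoculum, incubation at 24 °C. Growth was read as absorbance at 650 nm in triplicate. Sulfamethoxazole was the reference drug.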

| MIC [µg/mL] | Structure (SMILES) |
| --- | --- |
| 12.5 | CC(C)CCCCCCC(=O)c1c[nH]cn1 |
| 6.25 | CCCCCCCCCC(=O)c1c[nH]cn1 |
| 3.12 | CCC(C)CCCCCCC(=O)c1c[nH]cn1 (racemic) |

tested on: Trichophyton rubrum; experiment: Antifungal activity against Trichophyton rubrum NBRC5467 assessed as reduction in microbial growth after 20 hrs by liquid microculture method; assay type: functional; conditions: NBRC5467, 20 h
Summary of the method: (§2)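 Antifungal MIC by twofold serial dilution in microplates: vehicle at 0.5% of final volume, inoculum from a log-phase culture, incubation at 25 °C. Growth was read as absorbance at 650 nm in triplicate. Amphotericin B was the reference drug.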

| MIC [µg/mL] | Structure (SMILES) |
| --- | --- |
| 3.12 | CC(C)CCCCCCC(=O)c1c[nH]cn1 |
| 1.56 | CCCCCCCCCC(=O)c1c[nH]cn1 |
| 0.78 | CCC(C)CCCCCCC(=O)c1c[nH]cn1 (racemic) |

tested on: Candida albicans; experiment: Antifungal activity against Candida albicans NBRC0197 assessed as reduction in microbial growth after 20 hrs by liquid microculture method; assay type: functional; conditions: NBRC0197, 20 h; summary of the method: as §2

| MIC [µg/mL] | Structure (SMILES) |
| --- | --- |
| 6.25 | CC(C)CCCCCCC(=O)c1c[nH]cn1 |
| 12.5 | CCCCCCCCCC(=O)c1c[nH]cn1 |
| 6.25 | CCC(C)CCCCCCC(=O)c1c[nH]cn1 (racemic) |

tested on: P388; experiment: Cytotoxicity against mouse P388 cells assessed as reduction in cell viability after 72 hrs by XTT assay; assay type: functional, cell-based; conditions: P388, 72 h
Summary of the method: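 P388 cells were grown in RPMI-1640 with L-glutamine, 10% FBS and 0.1 mg/mL gentamicin sulfate. They were seeded in 96-well round-bottom plates and exposed to compound in 200 μL cultures for 72 h at 37 °C under 5% CO2. Medium containing XTT (1 mg/mL) and PMS (40 μg/mL) was then added for 4 h, the medium was aspirated, and formazan was read at 450 nm. Growth inhibition was calculated per concentration, with doxorubicin as the reference.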

| Structure (SMILES) | pIC50 |
| --- | --- |
| CC(C)CCCCCCC(=O)c1c[nH]cn1 | 5.15 |
| CCCCCCCCCC(=O)c1c[nH]cn1 | 5.24 |
| CCC(C)CCCCCCC(=O)c1c[nH]cn1 (racemic) | 5.30 |

tested on: Escherichia coli; experiment: Antibacterial activity against Escherichia coli NIHJ JC-2 assessed as reduction in microbial growth after 20 hrs by liquid microculture method; assay type: functional; conditions: NIHJ JC-2, 20 h; summary of the method: as §1

| MIC [µg/mL] | Structure (SMILES) |
| --- | --- |
| > 100 | CC(C)CCCCCCC(=O)c1c[nH]cn1 |
| > 100 | CCCCCCCCCC(=O)c1c[nH]cn1 |
| > 100 | CCC(C)CCCCCCC(=O)c1c[nH]cn1 (racemic) |

tested on: Colletotrichum gloeosporioides; experiment: Antifungal activity against Glomerella cingulata NBRC5907 assessed as reduction in microbial growth after 20 hrs by liquid microculture method; assay type: functional; conditions: NBRC5907, 20 h; summary of the method: as §2

| MIC [µg/mL] | Structure (SMILES) |
| --- | --- |
| 3.12 | CC(C)CCCCCCC(=O)c1c[nH]cn1 |
| 1.56 | CCCCCCCCCC(=O)c1c[nH]cn1 |
| 1.56 | CCC(C)CCCCCCC(=O)c1c[nH]cn1 (racemic) |

tested on: Kocuria rhizophila; experiment: Antibacterial activity against Kocuria rhizophila ATCC9341 assessed as reduction in microbial growth after 20 hrs by liquid microculture method; assay type: functional; conditions: ATCC9341, 20 h; summary of the method: as §1

| MIC [µg/mL] | Structure (SMILES) |
| --- | --- |
| 1.56 | CC(C)CCCCCCC(=O)c1c[nH]cn1 |
| 0.78 | CCCCCCCCCC(=O)c1c[nH]cn1 |
| 0.78 | CCC(C)CCCCCCC(=O)c1c[nH]cn1 (racemic) |

tested on: Agrobacterium tumefaciens; experiment: Antibacterial activity against Rhizobium radiobacter NBRC14554 assessed as reduction in microbial growth after 20 hrs by liquid microculture method; assay type: functional; conditions: NBRC14554, 20 h
Summary of the method: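 Broth microdilution MIC: twofold serial compound dilutions, vehicle at 0.5% of final volume, log-phase inoculum. Incubated at 37 °C for 20 h, with absorbance read at 650 nm in triplicate. Sulfamethoxazole was the reference drug.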

| MIC [µg/mL] | Structure (SMILES) |
| --- | --- |
| > 100 | CC(C)CCCCCCC(=O)c1c[nH]cn1 |
| > 100 | CCCCCCCCCC(=O)c1c[nH]cn1 |
| > 100 | CCC(C)CCCCCCC(=O)c1c[nH]cn1 (racemic) |

Source: ChEMBL document CHEMBL4610089, “Bulbimidazoles A-C, Antimicrobial and Cytotoxic Alkanoyl Imidazoles from a Marine Gammaproteobacterium Microbulbifer Species” (J Nat Prod, 2020)
